Experimental data from ChEMBL document CHEMBL4043083, “Design and synthesis of bicyclic acetals as Beta Secretase (BACE1) inhibitors” (Bioorg Med Chem, 2017).

Target: T1, Beta-secretase 1 (Homo sapiens, UniProt P56817)
Experiment: Inhibition of BACE1 (unknown origin) at 10 uM pre-incubated for 10 mins before addition of fluorescent substrate HiLyte FluorTM 488-Glu-Val-Asn-Leu-Asp-Ala-Glu-Phe-Lys and measured over 30 mins
Procedure, shortened: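 BACE1 (1 µg/mL) preincubated with inhibitor at 10 µM, 10 min, 25 °C, then reaction started by adding the internally quenched substrate (QXL 520 quencher). Fluorescence (ex 490/em 520 nm) read over 30 min at 25 °C. Percent inhibition = (1−Vs/Vo)×100 from initial velocities with and without inhibitor.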

T1 sequence (P56817 whole entry): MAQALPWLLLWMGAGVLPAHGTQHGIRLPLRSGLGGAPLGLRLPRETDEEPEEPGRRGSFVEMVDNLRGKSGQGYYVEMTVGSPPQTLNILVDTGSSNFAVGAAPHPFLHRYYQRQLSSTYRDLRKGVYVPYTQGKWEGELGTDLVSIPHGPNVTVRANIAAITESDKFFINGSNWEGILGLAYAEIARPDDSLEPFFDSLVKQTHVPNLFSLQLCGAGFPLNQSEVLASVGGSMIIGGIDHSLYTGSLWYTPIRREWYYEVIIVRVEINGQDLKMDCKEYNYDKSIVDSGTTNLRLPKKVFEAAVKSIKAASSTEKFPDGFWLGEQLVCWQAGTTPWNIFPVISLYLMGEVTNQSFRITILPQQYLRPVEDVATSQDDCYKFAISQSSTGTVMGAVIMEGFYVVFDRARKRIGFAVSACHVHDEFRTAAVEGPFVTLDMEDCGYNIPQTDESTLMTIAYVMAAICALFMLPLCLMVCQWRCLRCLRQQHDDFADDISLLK

inhibition [%] | SMILES
0 | CC(C)C[C@@H](CO)NC(=O)[C@H]1O[C@@H]2CN(Cc3ccccc3)C(=O)[C@H]1O2
0 | CC(C)C[C@H](CO)NC(=O)[C@H]1O[C@@H]2CN(Cc3ccccc3)C(=O)[C@H]1O2
0 | CC(C)C[C@H](CO)NC(=O)[C@@H]1O[C@H]2CN(Cc3ccccc3)C(=O)[C@@H]1O2
0 | COC(=O)[C@H](c1ccccc1)N1C[C@@H]2O[C@@H](C(=O)N3CCCCC3)[C@@H](O2)C1=O
15 | O=C([C@@H]1O[C@@H]2O[C@H]1C(=O)N(Cc1ccccc1)[C@H]2Cc1ccccc1)N1CCCCC1
8 | CC(C)C[C@@H](CO)NC(=O)[C@@H]1O[C@H]2CN(Cc3ccccc3)C(=O)[C@@H]1O2
0 | CCOC(=O)N1CCN(C(=O)[C@@H]2O[C@H]3CN(Cc4ccccc4)C(=S)[C@@H]2O3)CC1
10 | O=C([C@@H]1O[C@H]2CN(Cc3ccccc3)C(=S)[C@@H]1O2)N1CCOCC1
36 | O=C([C@@H]1O[C@H]2CN(Cc3ccccc3)C(=O)[C@@H]1O2)N1CCCCC1
16 | COC(=O)[C@@H]1O[C@H]2CN(Cc3ccccc3)C(=S)[C@@H]1O2

Continued, compound first:

SMILES | inhibition [%]
CCOC(=O)N1CCN(C(=O)[C@H]2O[C@H]3O[C@@H]2C(=S)N(Cc2ccccc2)[C@@H]3Cc2ccccc2)CC1 | 5
C#CCNC(=O)[C@@H]1O[C@H]2CN(Cc3ccccc3)C[C@@H]1O2 | 0
O=C([C@H]1O[C@H]2O[C@@H]1C(=S)N(Cc1ccccc1)[C@@H]2Cc1ccccc1)N1CCOCC1 | 32
O=C([C@@H]1O[C@@]2(c3ccccc3)CN(Cc3ccccc3)C(=O)[C@@H]1O2)N1CCOCC1 | 0
O=C(NC1CCCCC1)[C@@H]1O[C@@]2(c3ccccc3)CN(C(c3ccccc3)c3ccccc3)C(=O)[C@@H]1O2 | 0
C#CCNC(=O)[C@@H]1O[C@@H]2O[C@H]1C(=O)N(Cc1ccccc1)[C@H]2Cc1ccccc1 | 29
COC(=O)[C@H]1O[C@H]2O[C@@H]1C(=S)N(Cc1ccccc1)[C@@H]2Cc1ccccc1 | 9
COC(=O)[C@H](CC(C)C)N1C[C@@H]2O[C@@H](C(=O)N3CCCCC3)[C@@H](O2)C1=O | 46
CCOC(=O)N1CCN(C(=O)[C@@H]2O[C@@H]3O[C@H]2C(=S)N(Cc2ccccc2)[C@H]3Cc2ccccc2)CC1 | 16
COC(=O)[C@@H]1O[C@@H]2O[C@H]1C(=S)N(Cc1ccccc1)[C@H]2Cc1ccccc1 | 61
O=C([C@@H]1O[C@@H]2O[C@H]1C(=S)N(Cc1ccccc1)[C@H]2Cc1ccccc1)N1CCOCC1 | 0

Target: T1, Beta-secretase 1
Experiment: Inhibition of BACE1 (unknown origin) pre-incubated for 10 mins before addition of fluorescent substrate HiLyte FluorTM 488-Glu-Val-Asn-Leu-Asp-Ala-Glu-Phe-Lys and measured over 30 mins
Procedure, shortened: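 Kit-based fluorometric BACE1 assay. Enzyme at 1 µg/mL, preincubated 10 min at 25 °C with inhibitor across 0.003–30 µM before substrate (QXL 520-quenched) addition. Initial velocities taken from ex 490/em 520 nm fluorescence over 30 min at 25 °C. IC50 from the dose-response, run in triplicate in three independent experiments, given as mean ± SD.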

IC50 [µM] | SMILES
2.6 | COC(=O)[C@@H]1O[C@@H]2O[C@H]1C(=S)N(Cc1ccccc1)[C@H]2Cc1ccccc1
